The values below come from ChEMBL document CHEMBL1671756, “In vitro and in vivo antifungal susceptibilities of the Mucoralean fungus Cunninghamella” (2010).

Active and inactive are the calls of the source. The calls are words filed in the database; no cut-off is given here.

What all share (type): functional, organism-based
Assay [1] relates to Cunninghamella bertholletiae. Nature of the assay: Antifungal activity against Cunninghamella bertholletiae UTHSC 05-2275 infected in neutropenic OF1 mouse assessed as decreased fungal load in kidney at 0.8 mg/kg, iv qd administered 1 day post infection measured after 4 to 5 days relative to untreated control. Also on record: dose 0.8 mg/kg. The procedure, abridged: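 Neutropenic male OF1 mice (cyclophosphamide 200 mg/kg i.p. + 5-fluorouracil 150 mg/kg i.v., day −1) were infected i.v. with 1 × 10⁴ CFU. Ten mice per group were treated from day 1 and killed by CO₂ on day 5, or on day 4 if moribund. Half of each brain, lung and kidney was homogenized in 1 ml saline. Ten-fold dilutions were plated on PDA for 24 h at 35°C and counted as log₁₀ CFU/g.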

Assay [2] has as its system Cunninghamella bertholletiae. Nature of the assay: Antifungal activity against Cunninghamella bertholletiae UTSCH 05-2275 infected in diabetic OF1 mouse assessed as decreased fungal load in lung at 0.8 mg/kg, iv qd administered 1 day post infection measured after 4 to 5 days relative to untreated control. Also on record: dose 0.8 mg/kg. Summed up: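 Diabetic OF1 mice (streptozocin 210 mg/kg i.p.; glucose >250 mg/dl) were infected i.v. with 1 × 10⁵ CFU, with ceftazidime cover. Ten per group were treated from day 1 and killed day 5, or day 4 if moribund. Half-organ homogenates (brain, lung, kidney) in 1 ml saline were serially diluted 10-fold on PDA, incubated 24 h at 35°C, and reported as log₁₀ CFU/g tissue.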

Assay [3] relates to Cunninghamella bertholletiae. Put plainly: Antifungal activity against Cunninghamella bertholletiae UTHSC 04-2581 infected in neutropenic OF1 mouse assessed as increase in mouse survival rate at 0.8 mg/kg, iv qd administered 1 day after infection for 7 days relative to untreated control. Also on record: dose 0.8 mg/kg. The procedure, abridged: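 Male OF1 mice (~30 g) were made neutropenic with cyclophosphamide 200 mg/kg i.p. plus 5-fluorouracil 150 mg/kg i.v. 1 day before challenge. Challenge was 1 × 10⁴ CFU sporangiospores in 0.2 ml saline via the lateral tail vein. Mice got ceftazidime 5 mg/day s.c. on days 1–7. Dosing started 24 h post-challenge for 7 days. There were 10 mice/group, observed daily for 20 days. Kaplan-Meier analysis with log-rank test.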

For assay [4], the system named is Cunninghamella bertholletiae. Nature of the assay: Antifungal activity against Cunninghamella bertholletiae UTHSC 05-2275 infected in neutropenic OF1 mouse assessed as increase in mouse survival rate at 40 mg/kg, po qd administered 1 day after infection for 7 days relative to untreated control. Also on record: dose 40 mg/kg. The procedure, abridged:
(§1)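 Male OF1 mice, about 30 g, made neutropenic with cyclophosphamide 200 mg/kg i.p. plus 5-fluorouracil 150 mg/kg i.v. 1 day before challenge. Infected i.v. via the lateral tail vein with 1 × 10⁴ CFU of hemacytometer-counted sporangiospores in 0.2 ml saline. Ceftazidime 5 mg/day s.c. on days 1–7. Oral treatment started 24 h after challenge; 10 mice per group; checked daily for 20 days; Kaplan-Meier mean survival time, log-rank test.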

Assay [5] deals with Cunninghamella bertholletiae. Put plainly: Antifungal activity against Cunninghamella bertholletiae UTHSC 05-2275 infected in neutropenic OF1 mouse assessed as increase in mouse survival rate at 60 mg/kg, po qd administered 1 day after infection for 7 days relative to untreated control. Also on record: dose 60 mg/kg. Summed up: as §1
Assay [6] relates to Cunninghamella bertholletiae. Put plainly: Antifungal activity against Cunninghamella bertholletiae UTHSC 05-2275 infected in diabetic OF1 mouse assessed as increase in mouse survival rate at 20 mg/kg, po qd administered 1 day after infection for 7 days relative to untreated control. Also on record: dose 20 mg/kg. Summed up: (§2)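 Male OF1 mice made diabetic with streptozocin 210 mg/kg i.p.; blood glucose above 250 mg/dl at day 10 required. Infected i.v. via the tail vein with 1 × 10⁵ CFU sporangiospores in 0.2 ml saline. Ceftazidime 5 mg/day s.c. on days 1–7. Oral once-daily treatment from day 1 for 7 days; 10 mice per group; followed for 20 days; Kaplan-Meier mean survival time, log-rank test.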

Assay [7] concerns Cunninghamella bertholletiae. Nature of the assay: Antifungal activity against Cunninghamella bertholletiae UTHSC 05-2275 infected in diabetic OF1 mouse assessed as increase in mouse survival rate at 60 mg/kg, po qd administered 1 day after infection for 7 days relative to untreated control. Also on record: dose 60 mg/kg. Summed up: as §2
Assay [8] relates to Cunninghamella bertholletiae. Put plainly: Antifungal activity against Cunninghamella bertholletiae UTHSC 05-2275 infected in diabetic OF1 mouse assessed as increase in mouse survival rate at 80 mg/kg, po qd administered 1 day after infection for 7 days relative to untreated control. Also on record: dose 80 mg/kg. Summed up:
as §2

Assay [9] deals with Cunninghamella bertholletiae. Put plainly: Antifungal activity against Cunninghamella bertholletiae UTHSC 05-2275 infected in neutropenic OF1 mouse assessed as decreased fungal load in brain at 60 mg/kg, po qd administered 1 day post infection measured after 4 to 5 days relative to untreated control. Also on record: dose 60 mg/kg. Summed up: (§3)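 Neutropenic male OF1 mice (cyclophosphamide 200 mg/kg i.p. plus 5-fluorouracil 150 mg/kg i.v., day −1) were given 1 × 10⁴ CFU sporangiospores i.v. in 0.2 ml saline. Treatment from 24 h: 0.8 mg/kg i.v. or oral doses once daily; 10 mice per group. Killed at day 5 (day 4 if moribund). About half of brain, lungs and kidneys homogenized in saline; 10-fold dilutions plated on PDA for 24 h at 35°C; log₁₀ CFU/g tissue.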

Assay [10] has as its system Cunninghamella bertholletiae. Nature of the assay: Antifungal activity against Cunninghamella bertholletiae UTHSC 05-2275 infected in neutropenic OF1 mouse assessed as decreased fungal load in lung at 40 mg/kg, po qd administered 1 day post infection measured after 4 to 5 days relative to untreated control. Also on record: dose 40 mg/kg. Summed up:
as §3

In assay [11] the test system is Cunninghamella bertholletiae. Put plainly: Antifungal activity against Cunninghamella bertholletiae UTSCH 05-2275 infected in diabetic OF1 mouse assessed as decreased fungal load in brain at 40 mg/kg, po qd administered 1 day post infection measured after 4 to 5 days relative to untreated control. Also on record: dose 40 mg/kg. Summed up:
(§4)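 Diabetic male OF1 mice (streptozocin 210 mg/kg i.p.; glucose above 250 mg/dl) were challenged i.v. with 1 × 10⁵ CFU sporangiospores. Oral once-daily dosing from day 1 for 7 days; 10 mice per group. Killed at day 5 (day 4 if moribund). About half of each organ homogenized in saline; serial 10-fold dilutions plated on PDA for 24 h at 35°C; log₁₀ CFU/g tissue.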

Assay [12] deals with Cunninghamella bertholletiae. Nature of the assay: Antifungal activity against Cunninghamella bertholletiae UTSCH 05-2275 infected in diabetic OF1 mouse assessed as decreased fungal load in kidney at 40 mg/kg, po qd administered 1 day post infection measured after 4 to 5 days relative to untreated control. Also on record: dose 40 mg/kg. The procedure, abridged: as §4
In assay [13] the test system is Cunninghamella bertholletiae. Put plainly: Antifungal activity against Cunninghamella bertholletiae UTSCH 05-2275 infected in diabetic OF1 mouse assessed as decreased fungal load in lung at 40 mg/kg, po qd administered 1 day post infection measured after 4 to 5 days relative to untreated control. Also on record: dose 40 mg/kg. The procedure, abridged: (§5)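 Male OF1 mice (mean 30 g) made diabetic with a single i.p. dose of streptozocin 210 mg/kg; blood glucose >250 mg/dl at day 10 qualified. Ceftazidime 5 mg/day s.c. given on days 1–7. Challenge by lateral tail vein with 1 × 10⁵ CFU sporangiospores in 0.2 ml saline. Oral dosing once daily for 7 days, starting 1 day after challenge. Untreated controls. Ten mice per group.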

The subject of assay [14] is Cunninghamella bertholletiae. Nature of the assay: Antifungal activity against Cunninghamella bertholletiae UTSCH 05-2275 infected in diabetic OF1 mouse assessed as decreased fungal load in lung at 80 mg/kg, po qd administered 1 day post infection measured after 4 to 5 days relative to untreated control. Also on record: dose 80 mg/kg. The procedure, abridged: as §5

Assay [15] concerns Cunninghamella bertholletiae. Put plainly: Antifungal activity against Cunninghamella bertholletiae UTSCH 05-2275 infected in diabetic OF1 mouse assessed as decreased fungal load in brain at 60 mg/kg, po qd administered 1 day post infection measured after 4 to 5 days relative to untreated control. Also on record: dose 60 mg/kg. The procedure, abridged: as §4

As for `C[C@@H]1[C@H](O)[C@@H](C)/C=C/C=C/C=C/C=C/C=C/C=C/C=C/[C@H](O[C@@H]2O[C@H](C)[C@@H](O)[C@H](N)[C@@H]2O)C[C@@H]2O[C@](O)(C[C@@H](O)C[C@@H](O)[C@H](O)CC[C@@H](O)C[C@@H](O)CC(=O)O[C@H]1C)C[C@H](O)[C@H]2C(=O)O` [AMPHOTERICIN B], the outcome in [1] and in assay [3] was Active. Also, the result in assay [2] was inactive.

Take `CC[C@@H]([C@H](C)O)n1ncn(-c2ccc(N3CCN(c4ccc(OC[C@@H]5CO[C@@](Cn6cncn6)(c6ccc(F)cc6F)C5)cc4)CC3)cc2)c1=O` [POSACONAZOLE]: the outcome in assay [4], in assay [5], in [7], in assay [8], in assay [9] and in [10] was Active. The result in assay [12], in [14] and in assay [15] was Active. Moreover, the outcome in assay [6], in [11] and in [13] was inactive.
